Screening results as filed in PubChem.
Shown are actives, neighbours in structure and some others; about 2% of the full set was active somewhere.
NSD2 inh: inhibitors of human histone methyltransferase NSD2; NSD2 peptide methylation, AlphaScreen, 120 min; O96028; 310,000 compounds, 0.54% hits; inhibition, % at 12.5 µM; in the data active = inhibition above about 50%
sPLA2-III inh: Blocks human group III sPLA2 activity. Q9NZ20. QFRET BODIPY PC-A2 liposome hydrolysis, fluorescence. inhibition, % at 12.2 µM. 370,000 compounds, 0.56% hits;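 active = inhibition above mean plus 3 SD of compounds lying within the high and low control bounds, cut at about 19% in these data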;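 note: 0% = median of test compound wells and 100% = no enzyme DMSO wells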
Target sequence (Q9NZ20 whole entry, looked up): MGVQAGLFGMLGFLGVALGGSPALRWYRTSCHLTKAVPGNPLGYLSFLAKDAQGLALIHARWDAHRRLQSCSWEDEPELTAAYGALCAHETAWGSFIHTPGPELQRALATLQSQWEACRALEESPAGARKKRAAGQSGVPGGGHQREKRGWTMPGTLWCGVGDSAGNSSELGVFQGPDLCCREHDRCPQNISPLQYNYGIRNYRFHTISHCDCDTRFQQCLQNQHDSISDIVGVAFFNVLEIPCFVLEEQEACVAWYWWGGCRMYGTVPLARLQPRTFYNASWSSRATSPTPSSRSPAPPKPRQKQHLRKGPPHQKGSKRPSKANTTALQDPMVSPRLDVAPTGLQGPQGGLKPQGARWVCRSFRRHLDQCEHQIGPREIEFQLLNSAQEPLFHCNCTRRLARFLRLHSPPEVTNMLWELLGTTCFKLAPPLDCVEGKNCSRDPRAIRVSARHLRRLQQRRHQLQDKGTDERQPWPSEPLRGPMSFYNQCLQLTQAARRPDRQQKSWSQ
SR-BI HDL uptake: blocks mouse SR-BI lipid uptake from DiI-HDL | 320,000 compounds, 0.96% hits | ldlA[mSR-BI] CHO cells, DiI-HDL uptake fluorescence, 3 h | inhibition, % at 12.5 µM | AID 488896 | Q61009;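 active = mean replicate inhibition of at least 70% and a set share of replicates each scoring 70 or more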;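 note: 0% = median of neutral control wells and 100% = median of positive control wells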
Xi reactivation: reactivates the inactive X chromosome in mouse fibroblasts | XiGFP mouse fibroblasts, % GFP-positive cells imaging, 3 d; cells co-treated with 5-aza-dC sensitizer; scaled so ellipticine positive control = 100% | activation, % at 7.58 µM | 360,000 compounds, 0.055% hits;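 active = mean normalized replicate activation at least 10% and every replicate at or above 10%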;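 note: 0% = median of on-plate neutral control wells and 100% = ellipticine 6 µM median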
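Material: SV40-immortalized XiGFP fibroblast cells, line 68-5-11 | Buffer or medium: DMEM containing 5-aza-dC | Dosing: One concentration, pinned | Times: 3 d treatment, 15 min room-temperature fixation | Controls: Ellipticine 6 µM positive control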
SR-BI uptake up: SR-BI HDL lipid transfer activation; CHO ldlA[mSR-BI] cells, DiI-HDL uptake fluorescence, 3 h; 100 = double the neutral-control signal; activation, % at 12.5 µM; 320,000 compounds, 0.096% hits;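 active = mean replicate activation of at least 60% and every replicate at or above 60%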;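 note: 0% = median plate neutral-control signal and 100% = twice that signal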
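Test system: SR-BI-overexpressing, LDLR-lacking CHO cells; Medium: Ham's F12 with 0.5% BSA, HEPES 25 mM, pH 7.4; Schedule: 3 h, 37 °C; Technique: bottom-read fluorescence, 550/595 nm.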
ARNT TACC3 PPI: disruptors of human ARNT/TACC3 interaction. Q9Y6A5. inhibition, % at 9.99 µM. AlphaScreen His-ARNT PAS-B/GST-TACC3 binding, luminescence; TACC3 fragment carries E629A point mutation. 390,000 compounds, 0.66% hits;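 active = mean inhibition of replicates at least 50% and at least half of replicates each reaching 50%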;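 note: 0% = complete ARNT plus TACC3 wells and 100% = ARNT alone without TACC3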
Active calls of the source: *; i = inactive; . = no result given; + = active, no number.

SMILES	NSD2 inh	sPLA2-III inh	SR-BI HDL uptake	Xi reactivation	SR-BI uptake up	ARNT TACC3 PPI
O=C(COc1cccc(F)c1)Nc1nc(-c2ccccn2)cs1	-1.5	0.9	.	0.5	.	.
O=C(Nc1ccc(-c2cn3c(n2)SCC3)cc1)c1ccc2c(c1)OCO2	5.4	-5.6	81.7*	0.1	-81.7	-7.7
O=C(CCN1C(=O)c2cccc3cccc(c23)C1=O)N1CCN(Cc2ccc3c(c2)OCO3)CC1	-7.2	-0.6	74.3*	.	-74.3	3.7
CCOc1ccc(C(=O)CCNC(Cc2cnc[nH]2)C(=O)O)cc1 (centres undefined)	-2.3	0.4	2.8	.	-2.8	60.9*
CCCNC(=O)N1CC2(CN(CC3CC3)C2)c2c(n(C)c3cc(OC)ccc23)[C@@H]1CO	.	.	.	0.2	.	.
COc1ccc(CC(=O)OCC(=O)NCc2ccccc2Cl)cc1OC	-0.2	-4.3	-80.0	0.0	80.0*	-0.9
COc1ccc(S(=O)(=O)N(C)C[C@H]2Oc3ncc(C#CC4(O)CCCC4)cc3C(=O)N([C@H](C)CO)C[C@@H]2C)cc1	.	.	.	-0.3	.	39.1*
CC(C)c1nnc(NC(=O)c2cnccn2)s1	-0.8	4.7	-12.0	.	12.0	49.6*
O=C(C[C@@H]1CC[C@H]2[C@@H](COC[C@@H](O)CN2Cc2cccc(C(F)(F)F)c2)O1)NCc1ccccc1	.	.	.	0.2	.	-27.4
CC(N)c1csc(Nc2cc(Oc3ccccc3)ncn2)n1 (centres undefined)	1.3	17.3	.	0.0	.	.
O=C(NNS(=O)(=O)c1cccc(Cl)c1)c1cc(-c2ccc(F)cc2)nc2ccccc12	3.9	-29.1	28.5	0.1	-28.5	-5.1
O=C(COc1ccc(S(=O)(=O)N2CCOCC2)cc1)N1CCc2ccccc2C1	-3.9	-5.8	4.5	0.0	-4.5	-0.9
COC(=O)[C@@]1(CCC(=O)OC(C)(C)C)N=C(c2ccc(OCCCO)cc2)O[C@H]1c1ccccc1	.	.	.	.	.	-23.7
C[C@@H]1CCCCO[C@@H](CN(C)Cc2ccc(Cl)c(Cl)c2)[C@@H](C)CN([C@H](C)CO)C(=O)c2cc(NC(=O)Nc3ccc(F)cc3)ccc2O1	.	.	.	0.3	.	8.7
Oc1ccccc1C=NNC(=S)NN=Cc1ccccc1O	-6.5	-4.5	133.3*	-0.1	-133.3	60.7*
COc1ccc(S(=O)(=O)Nc2cccc3ccc(O)cc23)cc1	-2.0	-35.5	9.7	-0.1	-9.7	-5.0
C[C@@H](NC(=O)[C@@H]1[C@@H](CO)[C@@H]2Cn3c(ccc(-c4cccc(F)c4)c3=O)[C@@H]2N1C)c1ccccc1	.	.	.	0.5	.	.
COC(=O)c1cccc(NC(=O)C2CCCN2C(=O)c2cccs2)c1 (centres undefined)	1.3	17.4	-8.8	0.2	8.8	-4.3
O=C1/C(=C\c2ccccn2)SC(=S)N1Nc1ncc(C(F)(F)F)cc1Cl	7.4	.	13.9	.	-13.9	5.8
COc1cc2c(cc1OC)C(c1ccc(SC)cc1)CC(=O)N2 (centres undefined)	12.8	4.8	18.3	0.4	-18.3	-4.8
O=C(NCCN1CCOCC1)c1cc(-c2ccc(Br)cc2)on1	-0.8	0.1	2.3	.	-2.3	-14.1
CSCCC(NC(=O)COc1ccccc1)C(=O)OCCOc1ccc(C)cc1 (centres undefined)	-0.8	-7.9	-9.2	0.0	9.2	.
C[C@@H]1CN([C@H](C)CO)C(=O)c2cc(-c3cccc(F)c3)cnc2O[C@@H]1CN(C)Cc1cncnc1	.	.	.	-0.9	.	1.2
COc1ccc(NC(=O)c2ccc(Cl)nc2)cc1S(=O)(=O)N1CCCCC1	-0.9	-7.3	75.0*	0.0	-75.0	.
CC(=O)Nc1ccc(Oc2nc(-c3ccccn3)nc3ccccc23)cc1	-4.0	4.8	-18.2	0.1	18.2	58.5*
SMILES	NSD2 inh	sPLA2-III inh	SR-BI HDL uptake	Xi reactivation	SR-BI uptake up	ARNT TACC3 PPI
CCn1cc(CN2CCc3c([nH]c4ccccc34)C2c2ccc(F)c(OC)c2)c(C)n1 (centres undefined)	-1.3	-18.0	27.9	-0.2	-27.9	1.9
O=C(Nc1nnc(C2=COCCO2)o1)C1CCCCC1	9.7	0.8	-23.7	0.0	23.7	49.9*
CCCCCn1cnc2c(=S)nc(N)[nH]c21	22.6	0.5	-9.5	0.1	9.5	-3.5
O=C(Cc1ccccc1)N[C@H]1C=C[C@H](CC(=O)N2CCCCC2)O[C@H]1CO	.	.	.	0.4	.	10.1
COC(=O)CCCCC1SCC(NC(=O)OC)C1NC(=O)OC (centres undefined)	-0.2	4.4	-1.3	.	1.3	1.1
COC(=O)C1=C(N)OC2=C(C(=O)CC(C)(C)C2)C1c1cccs1 (centres undefined)	6.0	-1.7	i	.	821.5*	-3.1
Cc1ccc(NS(=O)(=O)c2cc(NC(=O)c3cc4c(s3)CCCC4)ccc2C)c(C)c1	0.4	-3.5	82.8*	0.0	-82.8	4.3
CC(C)(C)NC(=S)NNC(=O)c1ccc2ncccc2c1	-2.3	13.5	-25.5	0.2	25.5	5.0
C#CCOCCOCCOCCNc1nc(N2CCN(C(=O)[C@H](CCCCN)n3cc([C@@H](N)C(C)CC)nn3)CC2)nc(N2CCN(C(=O)[C@H](Cc3ccc(O)cc3)n3cc([C@@H](N)CC(C)C)nn3)CC2)n1 (some centres undefined)	.	-2.2	23.7	0.0	-23.7	29.8*
CCOC(=O)N1CCC(NC(=S)Nc2ccc3nc(N4CCN(C)CC4)cc(C)c3c2)CC1	.	-6.6	-111.6	0.7	111.6*	4.1
COc1ccc(Nc2cc(C(=O)N3CCc4ccccc4C3)c3ccccc3n2)c(OC)c1	14.6	-10.9	78.5*	0.0	-78.5	.
CCOC(=O)C1CCN(CC(O)COCc2ccc3c(c2)OCO3)CC1 (centres undefined)	4.8	-0.2	-10.1	0.0	10.1	-3.3
Cc1nn(-c2ccccc2)c2nc(-c3cccs3)cc(C(=O)NN)c12	0.7	-8.6	83.6*	0.3	-83.6	-3.0
O=C(C[C@H]1C[C@@H]2c3cc(NC(=O)CC4CC4)ccc3O[C@@H]2[C@@H](CO)O1)NCc1cccc(F)c1	.	.	.	0.1	.	+
COc1cccc(/C=N/NC(=S)NC2CC3CC2C2C=CCC32)c1O (centres undefined)	2.7	7.6	50.8	0.1	-50.8	0.2
Cc1cccc(/C=C2\Sc3ccc(C(=O)NCC4CCCO4)cc3N(C)C2=O)c1 (centres undefined)	.	-11.4	92.0*	0.0	-92.0	-0.8
Cc1cc(N2CCN(C)CC2)nc2ccc(NC(=S)NCCN3CCc4ccccc4C3)cc12	10.6	-5.5	.	49.3*	.	20.1
Cc1ccccc1/C=N/Nc1ccnc2cc(Cl)ccc12	-0.5	-17.5	24.9	0.2	-25.0	-3.2
COc1ccc(S(=O)(=O)Nc2cc(Sc3ncn[nH]3)c(O)c3ccccc23)cc1	165.1*	-7.3	.	.	.	.
O=C(COC(=O)c1cc([N+](=O)[O-])ccc1N1CCOCC1)c1ccc(Br)cc1	1.4	-1.6	78.8*	0.0	-78.8	.
CC(C)N(C)Cc1cn(C)nc1-c1ccc(Oc2ccccc2)cc1	3.8	0.7	-10.6	0.4	10.6	-4.2
Cc1cccc(NC(=O)CCc2c(C)nn(-c3ccc(N4CCOCC4)nn3)c2C)c1	-3.9	-6.8	61.2	0.1	-61.2	5.3
